Experimental data gathered from unrelated publications.
Protocols differ between the studies behind these lines.
Target: Serine/threonine-protein kinase Nek7 (NEK7, Homo sapiens, UniProt Q8TDX7)

| Structure (SMILES) | test | test system | conditions | measurement | result |
| --- | --- | --- | --- | --- | --- |
| Cn1c2c(c3ccc(Cl)c(Cl)c31)C(C#N)C1(CCN(C(=O)OC(C)(C)C)CC1)NC2=O (racemic) | thermal stability, DSF |  | 10 µM | ΔTm | 0 °C |
| CS(=O)(=O)CCNCc1ccc(-c2ccc3ncnc(Nc4ccc(OCc5cccc(F)c5)c(Cl)c4)c3c2)o1 | cell-free assay |  | 0.5 µM | remaining signal | 98.7% |
| CN([C@@H]1CCc2c(CC(=O)O)c3cc(S(C)(=O)=O)ccc3n2C1)S(=O)(=O)c1ccc(F)cc1 | cell-free assay, competition with immobilised ligand |  | 1 µM | remaining binding | 98% |
| Clc1ccc(Nc2nnc(Cc3ccncc3)c3ccccc23)cc1 | cell-free assay |  | 0.5 µM | remaining signal | 96.8% |
| CN1CCN(c2cnc3c(C4CCN(C(=O)c5ccc(OC(F)(F)F)cc5N)CC4)ncnc3c2)CC1 | cell-free assay, competition with immobilised ligand |  | 1 µM | remaining binding | 100% |
| CCN(CC)CCNC(=O)c1c(C)[nH]c(/C=C2\C(=O)Nc3ccc(F)cc32)c1C | enzyme activity, inhibitor |  | 10 µM | inhibition | -6% |
| CC(C)(C)c1nc(-c2cccc(NS(=O)(=O)c3c(F)cccc3F)c2F)c(-c2ccnc(N)n2)s1 | enzyme activity, inhibitor, radiometric |  | 1 µM | remaining activity | 42% |
| Cc1ccc(Nc2nccc(N(C)c3ccc4c(C)n(C)nc4c3)n2)cc1S(N)(=O)=O | enzyme activity, inhibitor |  | 0.3 µM | inhibition | -6% |
| O=C(Nc1cnn(-c2csc(C(=O)NC3COC3)c2)c1)Nc1c(F)cccc1Cl | enzyme activity, inhibitor |  | 5 µM | remaining activity | 88.1% |
| N#Cc1ccc(Nc2ccc3[nH]c(=O)[nH]c3c2)c(Cl)c1 | cell-free assay, competition with immobilised ligand |  | 1 µM | remaining binding | 100% |
| CC/C(=N\NC(=O)NCc1cccc(O)c1)c1ccc(O)c(C)c1O | enzyme activity, inhibitor |  | 0.1 µM | inhibition | 6.5% |
| COc1cc(Cl)c(C(=O)N[C@@H](CN[C@H]2CC[C@@H](N)CC2)Cc2ccc(C#N)cc2)cc1-c1ccc(CN[C@H](C)c2ccc(C)cc2)o1 | enzyme activity, inhibitor |  | 1 µM | remaining activity | 99% |
| CC1(C)NC(=O)c2[nH]c3c(Cl)c(Cl)ccc3c2C1C#N (stereo not drawn) | thermal stability, DSF |  | 10 µM | ΔTm | -0.4 °C |
| CCCS(=O)(=O)Nc1ccc(F)c(C(=O)c2c[nH]c3ncc(-c4ccc(Cl)cc4)cc23)c1F | enzyme activity, inhibitor |  | 1 µM | inhibition | < 10% |
| CNC(=O)c1cc(Oc2ccc(NC(=O)Nc3ccc(Cl)c(C(F)(F)F)c3)cc2)ccn1 | enzyme activity, inhibitor |  | 10 µM | inhibition | -7% |
| CCCCNc1ncc2c(-c3ccc(F)cc3)nn(C[C@H]3CC[C@H](N)CC3)c2n1 | target engagement in cells, inhibitor, chemoproteomics |  | 20 mM | inhibition | 6.6% |
| CCN1CCC2(CC1)NC(=O)c1c(c3ccc(Cl)c(Cl)c3n1C)C2C#N (racemic) | thermal stability, DSF |  | 10 µM | ΔTm | -0.2 °C |
| CCN(CC)c1ccc(C2=NNC(=O)CC2C)cc1[N+](=O)[O-] (stereo not drawn) | enzyme activity, inhibitor |  | 10 µM | remaining activity | 107% |
| CCN1CCN(Cc2ccc(NC(=O)c3ccc(C)c(Oc4ccnc5[nH]ccc45)c3)cc2C(F)(F)F)CC1 | target engagement in cells, inhibitor, chemoproteomics | A-375 | 0.5 µM | inhibition | -0.545% |
| O=C1NC(c2ccccn2)Sc2ccccc21 (stereo not drawn) | cell-free assay, competition with immobilised ligand |  | 1 µM | remaining binding | 68% |
| Cn1c2c(c3ccc(Cl)c(Cl)c31)C(C#N)C1(CCNCC1)NC2=O (racemic) | thermal stability, DSF |  | 10 µM | ΔTm | -0.1 °C |
| Cc1ccc(C(=O)Nc2ccc(CN3CCN(C)CC3)c(C(F)(F)F)c2)cc1C#Cc1cnc2cccnn12 | enzyme activity, inhibitor |  | 23.5 nM | remaining activity | 93% |
| O=c1nc(-c2ccccn2)sc2ccccc12 | binding, competition with immobilised ligand |  | 1 µM | remaining binding | 75% |
| Cc1ccc(NC(=O)c2ccc(C)c(C(F)(F)F)c2)cc1C#Cc1nn(C2CCC(O)CC2)c2ncnc(N)c12 (stereo not drawn) | cell-free assay |  | 10 µM | remaining signal | 98% |
| Nc1c(C(=O)NCc2ccc(C(=O)NCCCC3CCCCC3)cc2)cnn1-c1ccccc1 | cell-free assay, competition with immobilised ligand |  | 0.1 µM | remaining binding | 99% |
| Cc1cnc(NC2CCOCC2)nc1-n1cnc(C(=O)NC(CN)c2cc(F)cc(Cl)c2)c1 (stereo not drawn) | enzyme activity, inhibitor, radiometric |  | 1 µM | remaining activity | 99% |
| Cn1c2c(Cl)c(Cl)ccc2c2cn[nH]c(=O)c21 | thermal stability, DSF |  | 10 µM | ΔTm | 0 °C |
| C[C@@H](c1cccc(C#N)c1)n1cc(Cl)cc(C(N)=O)c1=N | cell-free assay, competition with immobilised ligand |  | 1 µM | remaining binding | 89% |
| CCC1(CC)NC(=O)c2c(c3ccc(Cl)c(Cl)c3n2C)C1C#N (stereo not drawn) | thermal stability, DSF |  | 10 µM | ΔTm | -0.4 °C |
| Cc1c(C(=O)O)cc(-c2ccc(C3CCNCC3)cc2)c2ccc(-c3ccc(C(F)(F)F)cc3)cc12 | binding, competition with immobilised ligand |  | 1 µM | remaining binding | 100% |
